ChEMBL document CHEMBL1127317 (J Med Chem, 1994)

Tests used:
Assay type in all cases: ADME
[1] = The half-life for cyclization reaction at pH 2.4
In short: (§1)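 Amines generated from the 2-nitroaryl amides, incubated at 37 °C in aqueous buffer of ionic strength 0.01 M. Cyclization followed at the same time by UV/vis spectrophotometry in thermostated stoppered cuvettes and by C-18 reverse-phase HPLC (MeOH/10 mM phosphate pH 7 mobile phase). Runs lasted 4 h at first, extended to about 4 half-lives when product formed. Pseudo-first-order k_obs was taken from first-order loss of amine peak area.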

[2] = The observed pseudo-first-order rate constants of compound for cyclization reaction at pH 2.4; in short: as §1
[3] = The observed pseudo-first-order rate constant of compound for cyclization reaction at pH 2.4; in short: as §1
[4] = The half-life for cyclization reaction at pH 6.8; in short: as §1
[5] = The observed pseudo-first-order rate constant of compound for cyclization reaction at pH 6.8; in short: as §1

Row | SMILES | half-life [1] [min] | K obs [2] [min⁻¹] | K obs [3] [min⁻¹] | half-life [4] [min] | T1/2 [1] [min] | K obs [5] [min⁻¹]
1 | COc1ccc(NC(=O)c2cccc3cccc(N)c23)cc1 | 6.3 | 0.11 |  |  |  | 
2 | COc1ccc(NC(=O)Cc2ccccc2N)cc1 | 260 |  | 0.0026 |  |  | 
3 | CC(=O)c1ccc(NC(=O)C(C)(C)c2ccccc2N)cc1 |  |  | 21 | 35 | 0.033 | 0.02
4 | COc1ccc(NC(=O)C(C)(C)c2ncccc2N)cc1 | 8.9 |  | 0.078 | 530 |  | 0.0013
5 | COc1ccc(NC(=O)C(C)(C)c2ccccc2N)cc1 |  |  | 10 | 72 | 0.07 | 0.0096
6 | CCC(CC)(C(=O)Nc1ccc(OC)cc1)c1ccccc1N | 0.43 |  | 1.64 | 250 |  | 0.028
7 | COc1ccc(NC(=O)CS(=O)(=O)c2c(C)cccc2N)cc1 | 1700 |  | 0.0004 |  |  | 
8 | COc1ccc(NC(=O)c2c(C)nn(-c3ccccc3)c2-c2ccccc2N)cc1 | 36 |  | 0.019 |  |  | 
9 | Nc1ccccc1CCC(=O)Nc1cnc2ccccc2c1 | 32 |  | 0.022 |  |  | 
10 | Nc1ccccc1CC(=O)Nc1cnc2ccccc2c1 | 87 | 0.008 |  |  |  | 
11 | COc1ccc(NC(=O)[C@@H]2CCCN2C(=O)c2ccccc2N)cc1 | 74 |  | 0.0094 |  |  | 
12 | COc1ccc(NC(=O)Cn2ncc3cccc(N)c32)cc1 | 83 |  | 0.0084 |  |  | 
13 | COc1ccc(NC(=O)CCc2ccccc2N)cc1 | 58 |  | 0.012 |  |  | 
14 | COc1ccc(NC(=O)C(C)(C)c2cc(C(=O)NCCN(C)C)ccc2N)cc1 | 0.27 |  | 2.58 | 770 |  | 0.0009
15 | CC(C)(C(=O)Nc1ccccc1)c1ccccc1N |  |  | 21 | 35 | 0.033 | 0.02
16 | COc1ccc(N(C)C(=O)C(C)(C)c2ccccc2N)cc1 | 0.28 |  | 2.5 | 800 |  | 0.0009
17 | CN(C)c1ccc(NC(=O)C(C)(C)c2ccccc2N)cc1 |  |  |  | 71 |  | 0.0097
18 | COc1ccc(NC(=O)C(C)c2ccccc2N)cc1 (stereo not given) | 16 |  | 0.043 |  |  | 
